Common to all, as to type: functional, cell-based
The test system of one assay is HeLa. Nature of the assay: Antiproliferative activity against human HeLa cells assessed as inhibition of cell proliferation measured after 48 hrs by CCK-8 assay. The gist of the method: (§1)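 RPMI-1640 with 10% FBS, 37 °C, 5% CO2. Cells seeded at 1-3 × 10^4/well and exposed to 0.00098–64 μM (nine 4-fold steps) or 0.1% DMSO vehicle for 48 h. CCK-8 then added for 4 h; absorbance read at 450 nm. IC50 taken from dose–response curves; mean ± SD of three independent experiments.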
(In general: Formazan colour is commonly taken as a measure of viable cells.)

A further assay concerns MCF7. Nature of the assay: Antiproliferative activity against human MCF7 cells assessed as inhibition of cell proliferation measured after 48 hrs by CCK-8 assay. The note with it: MCF7, 48 h.
Another assay concerns A549. Nature of the assay: Antiproliferative activity against human A549 cells assessed as inhibition of cell proliferation measured after 48 hrs by CCK-8 assay. The note with it: A549, 48 h. The essentials:
as §1

Another assay deals with HCT-116. The experiment in a line: Antiproliferative activity against human HCT-116 cells assessed as inhibition of cell proliferation measured after 48 hrs by CCK-8 assay. The note with it: HCT-116, 48 h. The gist of the method: as §1
A further assay has as its system B16-F0. The experiment in a line: Antiproliferative activity against mouse B16-F0 cells assessed as inhibition of cell proliferation measured after 48 hrs by CCK-8 assay. To be noted: B16F0, 48 h. The essentials: as §1

Molecules are shown by their SMILES.

The IC50 is the concentration that gives 50% inhibition. On to `COc1cc(-c2ccnc3cc(-c4cccc(C)c4)nn23)cc(OC)c1OC`, for which the IC50 in the assay with HeLa was determined as 4.23 µM; in the assay with MCF7 it was 1.08 µM; in the assay with A549, 5.73 µM; in the assay with HCT-116, 6.15 µM; in the assay on B16-F0, 2.22 µM.

For the compound `COc1ccc(-c2cc3nccc(-c4cc(OC)c(OC)c(OC)c4)n3n2)cc1`, the IC50 in the assay with HeLa was 0.373 µM; in the assay with MCF7 it was 0.125 µM; in the assay with A549, 0.376 µM; in the assay with HCT-116, 0.404 µM; with B16-F0, 1.41 µM.

As for `COc1cc(-c2ccnc3cc(-c4ccc(N5CCOCC5)cc4)nn23)cc(OC)c1OC`, the half-maximal inhibitory concentration (IC50) in the assay on HeLa, in the assay on MCF7, with A549, with HCT-116 and in the assay on B16-F0 was more than 10 µM in each case.

With `COc1cc(-c2ccnc3c(-c4c[nH]c5ccccc45)cnn23)cc(OC)c1OC`, the IC50 in the assay with HeLa, in the assay on MCF7, in the assay on A549, in the assay on HCT-116 and with B16-F0 was more than 10 µM throughout.

For `COc1cc(-c2ccnc3cc(-c4cn(C(=O)OC(C)(C)C)c5ccccc45)nn23)cc(OC)c1OC`, the 50% inhibitory concentration (IC50) in the assay with HeLa was 3.77 µM; in the assay with MCF7 it was 0.268 µM; in the assay with A549, 2.06 µM; in the assay with HCT-116, 5.72 µM; in the assay on B16-F0, 3.07 µM.

In the case of `COc1cc(-c2ccnc3cc(-c4ccc(Cl)cc4)nn23)cc(OC)c1OC`, the IC50 with HeLa came to 1.49 µM; in the assay with MCF7, 2.32 µM; with A549, 3.06 µM; with HCT-116, 3.33 µM; in the assay with B16-F0, 4.09 µM.

As to `COc1cc(-c2ccnc3cc(-c4ccc(C(F)(F)F)cc4)nn23)cc(OC)c1OC`, the IC50 in the assay with HeLa amounted to 1.84 µM; in the assay with MCF7, 2.44 µM; with A549, 2.07 µM; in the assay with HCT-116 it was 1.86 µM; with B16-F0, 1.77 µM.

Consider `COc1cc(-c2ccnc3cc(-c4cccc(C#N)c4)nn23)cc(OC)c1OC`, for which the concentration for half-maximal inhibition (IC50) in the assay with HeLa, in the assay on MCF7, with A549, in the assay with HCT-116 and in the assay with B16-F0 was more than 10 µM throughout.

On to `COc1cc(-c2ccnc3cc(-c4ccc(N(C)C)cc4)nn23)cc(OC)c1OC`, for which the IC50 was determined as 0.378 µM in the assay on HeLa; 0.044 µM with MCF7; 1.1 µM in the assay with A549; 2.05 µM in the assay on HCT-116; 0.702 µM with B16-F0.

For `COc1cc(-c2ccnc3cc(-c4cn(C)c5ccccc45)nn23)cc(OC)c1OC`, the IC50 in the assay on HeLa was found to be 0.399 µM; with MCF7, 0.095 µM; in the assay with A549 it was 1.34 µM; in the assay with HCT-116 it was 0.762 µM; in the assay with B16-F0 it was 0.185 µM.

For `COc1cc(-c2ccnc3cc(-c4ccc(C(C)(C)C)cc4)nn23)cc(OC)c1OC`, the IC50 with HeLa, in the assay with MCF7, in the assay on A549, in the assay with HCT-116 and in the assay on B16-F0 was more than 10 µM throughout.

`COc1ccc(-c2cc3nccc(-c4cc(OC)c(OC)c(OC)c4)n3n2)cc1[N+](=O)[O-]`: the half-inhibitory concentration (IC50) in the assay on HeLa, with MCF7, in the assay on A549, in the assay with HCT-116 and in the assay on B16-F0 was more than 10 µM in each case.

On to `COc1cc(-c2ccnc3cc(-c4ccc5c(cnn5C)c4)nn23)cc(OC)c1OC`, for which the IC50 was determined as 0.097 µM in the assay on HeLa; 0.279 µM in the assay on MCF7; 0.233 µM in the assay with A549; 2.44 µM in the assay on HCT-116; 1.47 µM in the assay with B16-F0.

Consider `Cn1ccc2cc(-c3cc4nccc(-c5ccc(F)cc5)n4n3)ccc21`, for which the IC50 in the assay with HeLa amounted to 5.21 µM; in the assay with MCF7, 4.58 µM; in the assay on A549 it was 3.52 µM; in the assay on HCT-116, 2.16 µM; with B16-F0, 4.78 µM.

For the compound `COc1cc(-c2ccnc3cc(-c4ccc5cc[nH]c5c4)nn23)cc(OC)c1OC`, the IC50 in the assay on HeLa is 0.125 µM; with MCF7, 0.023 µM; in the assay with A549, 0.17 µM; in the assay with HCT-116, 0.187 µM; in the assay with B16-F0, 0.055 µM.

`Cc1ccc(-c2cc3nccc(-c4ccc(F)cc4)n3n2)cc1`: the IC50 with HeLa, in the assay with MCF7, in the assay on A549, with HCT-116 and in the assay on B16-F0 was more than 10 µM throughout.

Regarding `COc1cc(-c2cc3nccc(-c4cc(OC)c(OC)c(OC)c4)n3n2)cc(OC)c1OC`, the IC50 with HeLa, in the assay on MCF7, in the assay on A549, with HCT-116 and in the assay with B16-F0 was more than 10 µM in each case.

On to `COc1ccc(-c2cc3nccc(-c4cc(OC)c(OC)c(OC)c4)n3n2)cc1F`, for which the IC50 worked out at 0.236 µM in the assay on HeLa; 0.183 µM in the assay with MCF7; 0.545 µM with A549; 2.84 µM with HCT-116; 3.95 µM with B16-F0.

In the case of `COc1cc(-c2ccnc3cc(-c4ccc5ccn(C)c5c4)nn23)cc(OC)c1OC`, the IC50 was 0.187 µM in the assay on HeLa; 0.074 µM with MCF7; 0.829 µM with A549; 1.04 µM in the assay with HCT-116; 0.657 µM with B16-F0.

Consider `COc1cc(-c2ccnc3cc(-c4cn(CO)c5ccccc45)nn23)cc(OC)c1OC`, for which the IC50 with HeLa was 0.103 µM; with MCF7 it was 0.019 µM; in the assay on A549, 0.167 µM; in the assay on HCT-116 it was 0.128 µM; in the assay with B16-F0, 0.093 µM.

Consider `COc1cc(-c2ccnc3cc(-c4c[nH]c5ccccc45)nn23)cc(OC)c1OC`, for which the IC50 in the assay with HeLa is 0.195 µM; in the assay on MCF7, 0.085 µM; with A549, 0.029 µM; in the assay on HCT-116 it was 0.035 µM; with B16-F0, 0.04 µM.

On to `C=Cc1ccc(-c2cc3nccc(-c4cc(OC)c(OC)c(OC)c4)n3n2)cc1`, for which the IC50 in the assay with HeLa was 0.882 µM; in the assay on MCF7, 0.193 µM; with A549, 1.03 µM; with HCT-116 it was 1.05 µM; in the assay with B16-F0 it was 0.788 µM.

In the case of `COc1cc(-c2ccnc3cc(-c4ccc(C(C)=O)cc4)nn23)cc(OC)c1OC`, the IC50 in the assay on HeLa was 1.81 µM; in the assay with MCF7, 5.23 µM; with A549 it was 4.1 µM; with HCT-116 it was 4.39 µM; with B16-F0, 3.93 µM.

Consider `COc1cc(-c2ccnc3cc(-c4cnn(C)c4)nn23)cc(OC)c1OC`, for which the IC50 with HeLa was 1.83 µM; in the assay with MCF7 it was 0.274 µM; in the assay with A549 it was 1.15 µM; in the assay on HCT-116 it was 2.11 µM; in the assay with B16-F0, 1.24 µM.

In the case of `COc1cc(-c2ccnc3cc(-c4ccc(F)cc4)nn23)cc(OC)c1OC`, the IC50 in the assay with HeLa worked out at 5.84 µM; with MCF7, 1.28 µM; in the assay on A549, 3.8 µM; in the assay with HCT-116 it was 5.03 µM; in the assay with B16-F0, 4.54 µM.

For the compound `COc1ccc(-c2cc3nccc(-c4cc(OC)c(OC)c(OC)c4)n3n2)cc1N`, the IC50 with HeLa was 0.283 µM; in the assay with MCF7, 0.027 µM; with A549, 0.138 µM; with HCT-116, 0.251 µM; in the assay with B16-F0, 0.088 µM.

With `CCOC(=O)c1ccc(-c2cc3nccc(-c4cc(OC)c(OC)c(OC)c4)n3n2)cc1`, the IC50 with HeLa, with MCF7, in the assay with A549, in the assay with HCT-116 and with B16-F0 was more than 10 µM in each case.

The values are drawn from ChEMBL document CHEMBL4706506 (Eur J Med Chem, 2020).
